Compounds with a hit are over-represented: about 1.6% of the library has one in this group of screens.
IMP-1 inhibitor – blocks Pseudomonas aeruginosa IMP-1 metallo-beta-lactamase; purified IMP-1, nitrocefin hydrolysis, epi-absorbance fluorescence; inhibition, % at 5.6 µM; 0.45% of 290,000 active;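 active = inhibition above the mean plus 3 SD of all compounds in the same screening run, cut at about 4.5% in these data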
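assay system = purified recombinant IMP-1 metallo-beta-lactamase enzyme | schedule = 15 min preincubation plus 25 min reaction at 25 °C | signal = Epi-absorbance fluorescence, 480 nm excitation, 530 nm emission | read-out basis = percent inhibition from optical density relative to buffer-blank wells | controls = IMP-1 with DMSO as 0%, enzyme-free DMSO as 100%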
DNA FID counter – counter-screen for HCV NS3 helicase inhibitors: DNA intercalator displacement | 0.17% of 290,000 active | DNA fluorescent intercalator displacement, fluorescence | inhibition, % at 7.9 µM; in the data active = inhibition above about 37%;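 note: higher means more ethidium bromide displaced from hairpin DNA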
core dimer inh – blocks dimerization of HCV core protein; TR-FRET GST/Flag-core106 dimerization, 1536-well; inhibition, % at 5 µM; 0.33% of 300,000 active; AID 1899;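 active = inhibition above the mean of all tested compounds plus 3 SD, set per screening campaign, cut at about 45% in these data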
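Test system: GST/Flag-tagged HCV core106 proteins; Medium: KF-containing HEPES buffer, pH 7.45, DTT, CHAPS, BSA; Times: compound-protein-antibody incubation 4 h at 22.5 °C; Detection: TR-FRET 671 and 617 nm emission; Benchmarks: wells lacking GST-core106 and wells with excess unlabelled core106.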
VIM-2 inh – blocks Pseudomonas aeruginosa VIM-2 metallo-beta-lactamase; 0.89% of 290,000 active; inhibition, % at 5.6 µM; purified VIM-2, nitrocefin hydrolysis, epi-absorbance fluorescence; AID 1527;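 active = inhibition above the mean of all tested compounds plus 3 SD, cutoff set per screening run, cut at about 7.5% in these data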;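 note: red hydrolysis product quenches plate fluorescence so inhibitors raise well fluorescence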
Each line names hits and unclear results; the compound was inactive in the other large screens.

COc1ccc(N(CC(=O)N/N=C/c2ccc(-c3ccc([N+](=O)[O-])cc3)o2)S(=O)(=O)c2ccc(C)cc2)cc1	core dimer inh 52.4
COc1ccc(Nc2cc(C)nc3ccc(OC)cc23)cc1	VIM-2 inh 11
COc1ccc(N=Cc2cc(Cc3ccccc3Cl)cc([N+](=O)[O-])c2O)cc1OC	none
O=C(/C=C/c1cn(-c2ccccc2)nc1-c1cccnc1)c1ccco1	core dimer inh 62
CC(=O)c1ccc(NC(=O)c2cccc(NC(=O)c3ccccc3)c2)cc1	IMP-1 inhibitor 7.2
Cc1onc(-c2ccccc2)c1C(=O)Nc1sc2c(c1C(N)=O)CCC2	core dimer inh 62
COc1ccc(C2CC(c3ccccc3)=NN2c2ccc(C(N)=O)cc2)cc1 (configuration not stated)	none
CCCN(CCC)CCCNC(=O)c1cc2c(=O)[nH]c3ccccc3c2s1	VIM-2 inh 9.7
Cc1cccc(C)c1NC(=O)COC(=O)c1ccc2c(c1)OCO2	none
Cc1ccc(-n2cc(C(=O)c3cc(Cl)ccc3O)cc(C#N)c2=O)cc1	none
COc1ccccc1C(c1nnnn1CCc1ccccc1)N1CCCCCC1 (configuration not stated)	IMP-1 inhibitor 24
O=C(OCc1ccco1)c1ccc(S(=O)(=O)N2CCCCC2)cc1	core dimer inh 80
Nc1ncnc2oc(-c3ccco3)c(-c3ccco3)c12	core dimer inh 73
CC1CCCCC12NC(=O)N(CC(=O)Nc1sc3c(c1C(N)=O)CCC3)C2=O (configuration not stated)	core dimer inh 69
CCN(C(=O)COC(=O)c1[nH]c(=O)[nH]c(=O)c1N)c1ccccc1	none
NCCNC(=O)c1c(O)c2cccc3c2n(c1=O)CCC3	VIM-2 inh 12 (no result: core dimer inh)
Cc1cccc(NC(=O)Cn2c(O)c(N=NC(=O)c3ccccc3O)c3ccccc32)c1	none
O=C(OCC(=O)N1CCN(C(=O)c2ccco2)CC1)c1cc(-c2ccccc2)nc2ccccc12	VIM-2 inh 11
O=C(COC(=O)c1ccc(S(=O)(=O)N2CCCCC2)cc1)NCc1ccco1	none
Cc1ccnc(NC(=O)Cc2ccc(-c3ccccc3)cc2)c1	IMP-1 inhibitor 11.7
Cc1nn(-c2ccc(Cl)c(Cl)c2Cl)c(=O)c2ccccc12	none
Cc1cc(C)n(CC(=O)n2c3c(c4ccccc42)CCCC3)n1	VIM-2 inh 10
COc1ccc(NC(=O)CSc2nncn2C)cc1OC	none
CC(=O)c1c(C)cc(C)c(CSc2ccccn2)c1C	none
O=[N+]([O-])c1cccc(-c2nnc(-c3ccccc3)o2)c1	none
COc1ccc(OCc2nc(N)nc(Nc3ccccc3OC)n2)cc1	IMP-1 inhibitor 5.4
CCN(Cc1ccc(OC)c(F)c1)C(=O)CCl	none
CCCN(CCC)CCNC(=O)c1cc2c(=O)n(CC)c3ccccc3c2s1	VIM-2 inh 10
O=C(OCCOc1cccc(Cl)c1)C1CCN(S(=O)(=O)c2ccccc2)CC1	none
CCOc1ccc(N=C(/C(C(=O)C(=O)N2CCOCC2)=C(/O)c2ccccc2)c2ccccc2)cc1	none
Cc1ccc(C(=O)N/C(=C\c2ccc(-c3cccc([N+](=O)[O-])c3)o2)C(=O)NCCCN2CCOCC2)cc1	DNA FID counter 44
COc1ccc(/C=N/n2c(SC)nnc2-c2ccccc2)c(OC)c1OC	VIM-2 inh 23 (no result: core dimer inh)
CCCCN(CC)CCNC(=O)c1ccc2c(Cl)c3c(nc2c1)CCC3	none
CNc1nc(C)c(C(=O)OCC(=O)OC)s1	DNA FID counter 37.1
CCN(CC)CCCNC(=O)c1ccc2c(Cl)c3c(nc2c1)CCCC3	VIM-2 inh 9.3

Screening data deposited in PubChem by The Scripps Research Institute Molecular Screening Center.
